# Columns and labels:
# [1] = biological target: T1, 3-hydroxy-3-methylglutaryl-coenzyme A reductase (Homo sapiens) (UniProt P04035); experiment: Inhibition of cellular HMG-CoA reductase in cultures of hepatic cells (HEP G2, a human hepatoma cell line) relative to mevinolin; format: cell-based
# T1 sequence (whole entry): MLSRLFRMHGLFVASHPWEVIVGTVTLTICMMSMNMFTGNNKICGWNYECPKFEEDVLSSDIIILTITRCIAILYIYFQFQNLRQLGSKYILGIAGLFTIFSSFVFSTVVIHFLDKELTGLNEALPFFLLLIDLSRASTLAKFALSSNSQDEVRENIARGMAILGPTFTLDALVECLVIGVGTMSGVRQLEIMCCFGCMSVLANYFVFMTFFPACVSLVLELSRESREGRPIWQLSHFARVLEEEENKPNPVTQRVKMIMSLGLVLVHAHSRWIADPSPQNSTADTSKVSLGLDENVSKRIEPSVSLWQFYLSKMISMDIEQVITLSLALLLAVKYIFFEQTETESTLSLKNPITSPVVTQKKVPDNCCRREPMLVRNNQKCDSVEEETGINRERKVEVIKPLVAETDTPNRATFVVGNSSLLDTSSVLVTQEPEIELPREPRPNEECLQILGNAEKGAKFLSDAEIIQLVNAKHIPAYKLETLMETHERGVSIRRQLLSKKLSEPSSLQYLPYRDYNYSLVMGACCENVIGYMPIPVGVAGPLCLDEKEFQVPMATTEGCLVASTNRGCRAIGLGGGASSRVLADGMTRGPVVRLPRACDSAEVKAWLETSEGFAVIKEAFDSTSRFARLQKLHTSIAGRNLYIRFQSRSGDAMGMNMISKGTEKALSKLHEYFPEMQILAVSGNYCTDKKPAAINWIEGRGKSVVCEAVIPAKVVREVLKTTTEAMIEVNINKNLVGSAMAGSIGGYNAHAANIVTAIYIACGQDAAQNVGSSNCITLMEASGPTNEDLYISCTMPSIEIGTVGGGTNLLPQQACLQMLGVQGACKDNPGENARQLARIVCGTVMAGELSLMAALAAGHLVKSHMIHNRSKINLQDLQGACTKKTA
# In short: (§1)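 HEP G2 human hepatoma cells in culture; cellular HMG-CoA reductase inhibition read as reduced incorporation of sodium [14C]acetate into cholesterol; IC50 values varied somewhat between cell batches. Assay system as in the preceding paper.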
# [2] = biological target: T2, 3-hydroxy-3-methylglutaryl-coenzyme A reductase (Rattus norvegicus, UniProt P51639); experiment: In vitro inhibition of HMG-CoA reductase of rat liver
# T2 sequence (P51639 whole entry): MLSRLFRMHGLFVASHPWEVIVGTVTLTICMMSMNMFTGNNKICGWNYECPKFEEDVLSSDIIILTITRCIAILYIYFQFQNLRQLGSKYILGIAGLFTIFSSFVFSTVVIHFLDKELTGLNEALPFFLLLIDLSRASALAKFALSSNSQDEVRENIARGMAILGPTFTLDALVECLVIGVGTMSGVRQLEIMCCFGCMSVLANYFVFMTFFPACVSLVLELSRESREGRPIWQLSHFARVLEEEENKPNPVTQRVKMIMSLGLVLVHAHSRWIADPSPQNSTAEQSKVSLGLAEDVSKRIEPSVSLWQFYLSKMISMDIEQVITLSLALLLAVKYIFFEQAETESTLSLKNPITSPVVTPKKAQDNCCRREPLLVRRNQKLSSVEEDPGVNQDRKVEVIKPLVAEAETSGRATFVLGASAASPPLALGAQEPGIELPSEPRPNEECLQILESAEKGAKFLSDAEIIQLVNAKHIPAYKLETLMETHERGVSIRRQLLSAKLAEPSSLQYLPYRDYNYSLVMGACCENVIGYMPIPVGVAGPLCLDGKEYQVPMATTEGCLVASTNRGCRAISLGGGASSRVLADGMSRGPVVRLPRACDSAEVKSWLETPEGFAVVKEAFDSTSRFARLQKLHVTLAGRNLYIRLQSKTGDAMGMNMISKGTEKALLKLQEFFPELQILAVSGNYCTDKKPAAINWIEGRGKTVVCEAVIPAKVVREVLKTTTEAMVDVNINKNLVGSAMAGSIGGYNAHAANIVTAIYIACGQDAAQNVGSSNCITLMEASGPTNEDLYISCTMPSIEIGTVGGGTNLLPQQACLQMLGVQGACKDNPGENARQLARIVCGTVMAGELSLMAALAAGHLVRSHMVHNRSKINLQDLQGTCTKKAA
# [3] = biological target: T3, 3-hydroxy-3-methylglutaryl-coenzyme A reductase (Rattus norvegicus) (UniProt P51639); experiment: In vitro inhibition of solubilized, partially purified rat liver HMG-CoA reductase relative to mevinolin
# T3 sequence (whole entry): T2 sequence (P51639 whole entry)
# [4] = biological target: T4, 3-hydroxy-3-methylglutaryl-coenzyme A reductase (Homo sapiens, UniProt P04035); experiment: Inhibition of cellular HMG-CoA reductase in cultures of hepatic cells (HEP G2, a human hepatoma cell line); format: cell-based; in short: as §1
# T4 sequence (P04035 whole entry): T1 sequence (whole entry)
# Oryctolagus cuniculus [5] = experiment: Percent decrease in total plasma cholesterol in rabbit was determined after oral administration of a dose of 10 mg/kg for 6 days; format: functional; parameters: scale not given: the % may be the effect or the level left
# In short: (§2)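 Normally fed normolipemic rabbits given oral doses repeatedly (20 mg/kg for 10 days, n = 6; 10 mg/kg for 6 days, n = 4); total plasma cholesterol decrease expressed as percent.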
# Rattus norvegicus [6] = experiment: Inhibition of hepatic cholesterol de novo synthesis in male rats after po administration, relative to mevinolin; format: functional
# In short: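 Male rats dosed orally. […] Dose 5 mg/kg bw for lactone form, optically pure; 10 mg/kg bw for racemic sodium salts. Potency expressed against optically pure mevinolin tested under the same conditions.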
# Rattus norvegicus [7] = experiment: Inhibition of hepatic cholesterol de novo synthesis in male rats after po administration; values are per cent of control
# Canis familiaris [8] = experiment: Percent decrease in plasma LDL-cholesterol in dog was determined after oral administration of a dose of 10 mg/kg for 19 days; format: functional, Canis lupus familiaris; parameters: scale not given: the % may be the effect or the level left
# In short: (§3)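 Normally fed male beagle dogs (n = 4) given drug orally each day (20 mg/kg for 14 days or 10 mg/kg for 19 days); plasma LDL- and HDL-cholesterol followed as percent change.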
# Canis familiaris [9] = experiment: Percent increase in plasma HDL-cholesterol in dog was determined after oral administration of a dose of 10 mg/kg for 19 days; format: functional, Canis lupus familiaris; in short: as §3
# Rattus norvegicus [10] = experiment: Inhibition of hepatic cholesterol de novo synthesis in male rats after po administration,; values are per cent of control
# Canis familiaris [11] = experiment: Percent decrease in plasma LDL-cholesterol in dog was determined after oral administration of a dose of 20 mg/kg for 14 days; format: functional, Canis lupus familiaris; parameters: scale not given: the % may be the effect or the level left; in short: as §3
# Canis familiaris [12] = experiment: Percent increase in plasma HDL-cholesterol in dog was determined after oral administration of a dose of 20 mg/kg for 14 days; format: functional, Canis lupus familiaris; in short: as §3
# Oryctolagus cuniculus [13] = experiment: Percent decrease in total plasma cholesterol in rabbit was determined after oral administration of a dose of 20 mg/kg for 10 days; format: functional; parameters: scale not given: the % may be the effect or the level left; in short: as §2
Structure (SMILES),Relative potency [1],IC50 [2],Relative potency [3],IC50 [4],also measured
Cc1c(/C=C/[C@@H](O)C[C@@H](O)CC(=O)O)c(-c2ccc(F)cc2)cn1C(C)C,1,330 nM,2,6000 nM,–
CC(C)c1c(CC[C@@H](O)C[C@@H](O)CC(=O)O)c(-c2ccc(F)cc2)cn1-c1ccccc1,–,3 nM,257,–,–
Cc1c(-c2ccc(F)cc2)c(CC[C@@H](O)C[C@@H](O)CC(=O)O)c(C(C)C)n1-c1ccccc1 [listing 1 of 2 here],–,–,300,–,–
CC(C)c1c(/C=C/[C@H](O)C[C@@H](O)CC(=O)O)c(-c2ccc(F)cc2)cn1C1CCCCC1,47,69 nM,12,106 nM,–
CC(C)c1c(CC[C@@H](O)C[C@@H](O)CC(=O)[O-])c(-c2ccc(F)cc2)cn1C(C)C.[Na+] (racemic),–,18 nM,–,2 nM,"Activity (Oryctolagus cuniculus [5]): 42%; Relative potency (Rattus norvegicus [6]): 156; level, % of control (Rattus norvegicus [7]): 9%"
CC[C@H](C)C(=O)O[C@H]1C[C@@H](C)C=C2C=C[C@H](C)[C@H](CC[C@@H]3C[C@@H](O)CC(=O)O3)[C@H]21 [LOVASTATIN],–,–,–,–,"Activity (Canis familiaris [8]): -18%; Activity (Canis familiaris [9]): 2%; Activity (Oryctolagus cuniculus [5]): 25%; level, % of control (Rattus norvegicus [10]): 14%"
CC(C)c1c(CC[C@@H](O)C[C@@H](O)CC(=O)[O-])c(-c2ccc(F)cc2)cn1C1CCCCC1.[Na+],–,–,–,–,"level, % of control (Rattus norvegicus [7]): 6%"
CC(C)c1c(CC[C@@H](O)C[C@@H](O)CC(=O)O)c(-c2ccc(F)cc2)cn1C(C)C [listing 1 of 2 here],–,9 nM,–,–,–
Cc1c(-c2ccc(F)cc2)c(CC[C@@H](O)C[C@@H](O)CC(=O)O)c(C(C)C)n1-c1ccccc1 (racemic) [listing 1 of 2 here],–,5 nM,–,–,–
CC(C)c1c(CC[C@@H](O)C[C@@H](O)CC(=O)O)c(-c2ccc(F)cc2)cn1C(C)C [listing 2 of 2 here],–,–,85,–,–
CC(C)c1c(/C=C/[C@@H](O)C[C@@H](O)CC(=O)[O-])c(-c2ccc(F)cc2)cn1-c1ccccc1.[Na+],–,–,–,–,"level, % of control (Rattus norvegicus [7]): 5.5%"
Cc1c(CC[C@@H](O)C[C@@H](O)CC(=O)O)c(-c2ccc(F)cc2)cn1C(C)C,19,100 nM,9,270 nM,–
Cc1c(/C=C/[C@@H](O)C[C@@H](O)CC(=O)O)c(-c2ccc(F)cc2)c(C)n1-c1ccccc1,1,250 nM,3,5000 nM,–
Cc1c(CC[C@@H](O)C[C@@H](O)CC(=O)O)c(-c2ccc(F)cc2)c(C)n1-c1ccccc1,9,70 nM,11,570 nM,–
CC(C)c1c(CC[C@@H](O)C[C@@H](O)CC(=O)O)c(-c2ccc(F)cc2)cn1C(C)C (racemic),2500,–,42,–,–
Cc1c(-c2ccc(F)cc2)c(CC[C@@H](O)C[C@@H](O)CC(=O)O)c(C(C)C)n1-c1ccccc1 [listing 2 of 2 here],–,2.5 nM,–,–,–
Cc1c(-c2ccc(F)cc2)c(CC[C@@H](O)C[C@@H](O)CC(=O)O)c(C(C)C)n1-c1ccccc1 (racemic) [listing 2 of 2 here],–,–,149,–,–
CC(C)c1c(CCC(O)CC(O)CC(=O)[O-])c(-c2ccc(F)cc2)cn1-c1ccccc1.[Na+] (racemic),> 500,6 nM,128,< 10 nM,"Activity (Canis familiaris [11]): 48%; Activity (Canis familiaris [12]): 14%; Activity (Oryctolagus cuniculus [13]): 34%; Relative potency (Rattus norvegicus [6]): 250; level, % of control (Rattus norvegicus [7]): 5.6%"
